Test results taken from ChEMBL document CHEMBL1144562, “Synthesis of a new class of 2-anilino substituted nicotinyl arylsulfonylhydrazides as potential anticancer and antibacterial agents” (2007).
In brackets after ≈: the same amount, converted by molar mass.

Experiments:
Format in all cases: functional
Pseudomonas aeruginosa = assay: Antibacterial activity against Pseudomonas aeruginosa MTCC 424 after 18 hrs; conditions: MTCC 424, 18 h
Method in brief: (§1)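 Disc diffusion (Kirby–Bauer) on Mueller-Hinton agar inoculated with fresh bacteria at 1-5 × 10^4 cfu mL-1. Compounds were dissolved in DMF at a range of concentrations, and discs were placed in triplicate. Plates were incubated at 30 °C for 18 h. MIC was taken as the lowest concentration giving no visible bacterial growth on the plate.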

Bacillus subtilis = assay: Antibacterial activity against Bacillus subtilis MTCC 441 after 18 hrs; conditions: MTCC 441, 18 h; method in brief: as §1
Escherichia coli = assay: Antibacterial activity against Escherichia coli MTCC 448 after 18 hrs; conditions: MTCC 448, 18 h; method in brief: as §1
Vibrio = assay: Antibacterial activity against Vibrio species after 18 hrs; method in brief: as §1
[1] = system: Staphylococcus epidermidis; assay: Antibacterial activity against Staphylococcus epidermidis MTCC 435 after 18 hrs; conditions: MTCC 435, 18 h; method in brief: as §1

Structure (SMILES)	MIC (Pseudomonas aeruginosa)	MIC (Bacillus subtilis)	MIC (Escherichia coli)	MIC (Vibrio)	MIC [1]
COc1ccc(Nc2ncccc2C(=O)NNS(=O)(=O)c2ccc(C)cc2)cc1	> 25 µg/mL	8 µg/mL (≈ 19.4 µM)	15 µg/mL (≈ 36.4 µM)	19 µg/mL (≈ 46.1 µM)	17 µg/mL (≈ 41.2 µM)
O=C(NNS(=O)(=O)c1ccccc1)c1cccnc1Nc1ccccc1	> 25 µg/mL	17 µg/mL (≈ 46.1 µM)	20 µg/mL (≈ 54.3 µM)	20 µg/mL (≈ 54.3 µM)	21 µg/mL (≈ 57 µM)
Nc1ccc(S(=O)(=O)Nc2ncccn2)cc1 [SULFADIAZINE]	22 µg/mL (≈ 87.9 µM)	18 µg/mL (≈ 71.9 µM)	15 µg/mL (≈ 59.9 µM)	13 µg/mL (≈ 51.9 µM)	20 µg/mL (≈ 79.9 µM)
Nc1ccc(S(N)(=O)=O)cc1 [SULFANILAMIDE]	> 512 µg/mL	> 128 µg/mL	> 128 µg/mL	> 512 µg/mL	> 512 µg/mL

More lines, now with the values ahead:

MIC (Pseudomonas aeruginosa)	MIC (Bacillus subtilis)	MIC (Escherichia coli)	MIC (Vibrio)	MIC [1]	Structure (SMILES)
> 25 µg/mL	10 µg/mL (≈ 24.7 µM)	13 µg/mL (≈ 32.1 µM)	22 µg/mL (≈ 54.4 µM)	20 µg/mL (≈ 49.5 µM)	O=C(NNS(=O)(=O)c1ccc(F)cc1)c1cccnc1Nc1ccc(F)cc1
> 25 µg/mL	16 µg/mL (≈ 36.1 µM)	20 µg/mL (≈ 45.1 µM)	22 µg/mL (≈ 49.6 µM)	19 µg/mL (≈ 42.8 µM)	CC(=O)Nc1ccc(S(=O)(=O)NNC(=O)c2cccnc2Nc2ccc(F)cc2)cc1
> 25 µg/mL	9 µg/mL (≈ 21.6 µM)	16 µg/mL (≈ 38.4 µM)	23 µg/mL (≈ 55.2 µM)	14 µg/mL (≈ 33.6 µM)	Cc1ccc(S(=O)(=O)NNC(=O)c2cccnc2Nc2ccc(Cl)cc2)cc1
> 25 µg/mL	10 µg/mL (≈ 23.8 µM)	18 µg/mL (≈ 42.8 µM)	21 µg/mL (≈ 49.9 µM)	16 µg/mL (≈ 38 µM)	O=C(NNS(=O)(=O)c1ccc(Cl)cc1)c1cccnc1Nc1ccc(F)cc1
